ChEMBL document CHEMBL1140981, “Substrate optimization for monitoring cathepsin C activity in live cells” (Bioorg Med Chem, 2009)
Activity calls are given as the source filed them. The rule behind the calls is not given here.

Tests used:
Cathepsin S = Cathepsin S (Homo sapiens, UniProt P25774); experiment: Inhibition of human recombinant cathepsin S by fluorescence assay
Pro-cathepsin H = target: T1, Pro-cathepsin H (Homo sapiens, UniProt P09668); experiment: Inhibition of human recombinant cathepsin H by fluorescence assay
T1 sequence (P09668 whole entry): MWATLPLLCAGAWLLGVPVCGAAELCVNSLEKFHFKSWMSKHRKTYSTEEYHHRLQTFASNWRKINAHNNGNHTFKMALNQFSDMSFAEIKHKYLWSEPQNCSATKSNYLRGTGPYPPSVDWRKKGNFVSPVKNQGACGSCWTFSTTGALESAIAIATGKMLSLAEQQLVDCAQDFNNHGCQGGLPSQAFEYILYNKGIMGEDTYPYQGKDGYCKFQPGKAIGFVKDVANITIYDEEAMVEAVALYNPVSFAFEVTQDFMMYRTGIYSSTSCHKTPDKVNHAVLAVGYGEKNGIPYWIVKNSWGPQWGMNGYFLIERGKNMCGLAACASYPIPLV
In short: (§1)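 Recombinant human enzyme was preincubated with inhibitor for 20 min. Substrate was then added: H-Arg-AMC for cathepsin H, H₂N-Gly-Phe-AMC for cathepsin C. Buffer was 100 mM NaOAc, 1 mM EDTA, 0.01% Brij-35, 5 mM DTT, pH 5.5, 37 °C. AMC release was read by fluorescence, ex 380/em 450 nm. Progress curves were fitted to the Morrison equation, and apparent values were converted to Ki assuming competitive inhibition.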

Cathepsin K = target: T2, Cathepsin K (Homo sapiens, UniProt P43235); experiment: Inhibition of human recombinant cathepsin K by fluorescence assay
T2 sequence (P43235 whole entry): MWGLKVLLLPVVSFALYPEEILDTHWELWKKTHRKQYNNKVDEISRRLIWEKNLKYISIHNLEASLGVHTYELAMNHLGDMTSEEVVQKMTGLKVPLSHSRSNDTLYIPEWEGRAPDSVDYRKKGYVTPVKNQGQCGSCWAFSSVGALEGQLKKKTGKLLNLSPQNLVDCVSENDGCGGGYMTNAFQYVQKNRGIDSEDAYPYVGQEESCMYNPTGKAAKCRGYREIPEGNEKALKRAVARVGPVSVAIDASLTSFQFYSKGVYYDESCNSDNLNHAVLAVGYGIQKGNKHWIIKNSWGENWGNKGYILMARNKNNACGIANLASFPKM

Cathepsin B = Cathepsin B (Homo sapiens, UniProt P07858); experiment: Inhibition of human recombinant cathepsin B by fluorescence assay
Dipeptidyl peptidase 1 [1] = target: T3, Dipeptidyl peptidase 1 (Homo sapiens, UniProt P53634); experiment: Blockade of conjugation of cathepsin C in human B721 cells to I125-labeled (S)-2-amino-N-((S)-1-(4-hydroxy-3-iodophenylsulfonyl)-5-phenylpent-1-en-3-yl)pentanamide pretreated for 30 mins before addition of I125-labeled (S)-2-amino-N-((S)-1-(4-hydroxy-3-iodophenylsulfonyl)-5-phenylpent-1-en-3-yl)pentanamide by SDS-PAGE; type: cell-based
T3 sequence (P53634 25-134 limits assumed): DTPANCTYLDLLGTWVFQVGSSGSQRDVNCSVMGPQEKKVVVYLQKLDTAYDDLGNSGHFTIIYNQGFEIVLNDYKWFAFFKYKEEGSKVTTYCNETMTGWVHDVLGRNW
T3 sequence (P53634 231-394 limits assumed): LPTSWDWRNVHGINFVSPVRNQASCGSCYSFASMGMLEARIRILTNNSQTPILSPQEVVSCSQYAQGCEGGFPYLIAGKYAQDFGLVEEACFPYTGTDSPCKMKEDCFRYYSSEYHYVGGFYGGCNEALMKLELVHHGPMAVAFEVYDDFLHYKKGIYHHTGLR
T3 sequence (P53634 395-463 limits assumed): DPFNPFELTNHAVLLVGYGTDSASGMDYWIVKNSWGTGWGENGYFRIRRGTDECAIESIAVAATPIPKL
In short: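 B721 cells at 1 × 10⁶ cells/mL were preincubated with compound or DMSO (final 50, 10, 1, 0.1, 0 μM) for 30 min at 37 °C, 5% CO2. ¹²⁵I-labeled probe was then added at 2 nM for another 30 min at 37 °C. Cells were pelleted, lysed and boiled. Labeled cathepsin C was resolved by SDS–PAGE and quantified by phosphorimaging.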

Dipeptidyl peptidase 1 [2] = target: T3, Dipeptidyl peptidase 1; experiment: Inhibition of cathepsin C in human B721 cells by FACS assay; type: cell-based
In short: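 B721 EBV-immortalized B cells were washed and resuspended in serum-free, phenol red-free RPMI 1640 at 1 × 10⁶ cells/mL. Cells were pretreated with compound or DMSO (final 10, 3.3, 1.1, 0.37, 0.12, 0 μM) for 30 min at 37 °C, 5% CO2. (H₂N-Abu-Hph)₂-rhodamine (final 2 μM) and propidium iodide (4 μg/mL) were added. Flow cytometry read ex 488/em 530 nm at three time points 15 min apart.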

Dipeptidyl peptidase 1 [3] = target: T3, Dipeptidyl peptidase 1; experiment: Inhibition of human recombinant cathepsin C by fluorescence assay; in short: as §1
Homo sapiens [4] = species on record: Homo sapiens; experiment: Selectivity for human recombinant cathepsin C over human recombinant cathepsin K
[5] = target: Procathepsin L (Homo sapiens) (UniProt P07711); experiment: Inhibition of human recombinant cathepsin L by fluorescence assay
Sequence of Procathepsin L (Homo sapiens) (P07711 114-333 limits assumed): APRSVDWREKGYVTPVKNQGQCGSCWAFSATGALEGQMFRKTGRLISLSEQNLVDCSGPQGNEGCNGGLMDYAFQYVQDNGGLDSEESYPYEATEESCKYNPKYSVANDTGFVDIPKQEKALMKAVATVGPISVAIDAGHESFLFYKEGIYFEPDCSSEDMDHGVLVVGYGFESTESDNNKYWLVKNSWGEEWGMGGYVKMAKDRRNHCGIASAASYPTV

Homo sapiens [6] = species on record: Homo sapiens; experiment: Selectivity for human recombinant cathepsin C over human recombinant cathepsin S
Homo sapiens [7] = species on record: Homo sapiens; experiment: Selectivity for human recombinant cathepsin C over human recombinant cathepsin B
Homo sapiens [8] = species on record: Homo sapiens; experiment: Selectivity for human recombinant cathepsin C over human recombinant cathepsin H
Homo sapiens [9] = species on record: Homo sapiens; experiment: Selectivity for human recombinant cathepsin C over human recombinant cathepsin L
Dipeptidyl peptidase 1 [10] = target: T3, Dipeptidyl peptidase 1; experiment: Binding affinity to cathepsin C in human B721 cells assessed as cellular compound turnover in presence of (S)-2-Amino-pentanoic acid ((S)-3-methanesulfonyl-1-phenethyl-allyl)-amide; type: cell-based

Sequence of Cathepsin S (P25774 whole entry): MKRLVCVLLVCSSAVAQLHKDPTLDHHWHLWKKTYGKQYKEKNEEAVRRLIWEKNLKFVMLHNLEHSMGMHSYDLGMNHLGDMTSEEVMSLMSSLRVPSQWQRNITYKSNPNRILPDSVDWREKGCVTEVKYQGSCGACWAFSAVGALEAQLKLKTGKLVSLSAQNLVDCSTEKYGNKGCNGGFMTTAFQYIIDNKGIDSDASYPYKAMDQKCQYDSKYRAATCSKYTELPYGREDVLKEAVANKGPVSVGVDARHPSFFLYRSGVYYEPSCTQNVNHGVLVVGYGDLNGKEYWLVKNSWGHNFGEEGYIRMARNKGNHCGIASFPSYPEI

Row | Ki (Cathepsin S) [nM] | Ki (Pro-cathepsin H) [nM] | Ki (Cathepsin K) [nM] | Ki (Cathepsin B) [nM] | IC50 (Dipeptidyl peptidase 1 [1]) [nM] | IC50 (Dipeptidyl peptidase 1 [2]) [nM] | INH (Dipeptidyl peptidase 1 [3]) [nM] | Activity (Homo sapiens [4]) | INH [5] [nM] | Activity (Homo sapiens [6]) | Activity (Homo sapiens [7]) | Activity (Homo sapiens [8]) | Activity (Homo sapiens [9]) | Activity (Dipeptidyl peptidase 1 [10]) | Compound
1 | – | – | – | – | – | – | – | – | – | – | – | – | – | inactive | CCC[C@H](N)C(=O)N[C@@H](CCc1ccccc1)C(=O)Nc1ccc2c(c1)Oc1cc(NC(=O)[C@H](CCc3ccccc3)NC(=O)[C@@H](N)CCC)ccc1C21OC(=O)c2ccccc21
2 | – | – | – | – | – | – | – | – | – | – | – | – | – | inactive | CC[C@H](N)C(=O)N[C@@H](CCc1ccccc1)C(=O)Nc1ccc2c(c1)Oc1cc(NC(=O)[C@H](CCc3ccccc3)NC(=O)[C@@H](N)CC)ccc1C21OC(=O)c2ccccc21

Second part, the compound before the results:

Row | Compound | Ki (Cathepsin S) [nM] | Ki (Pro-cathepsin H) [nM] | Ki (Cathepsin K) [nM] | Ki (Cathepsin B) [nM] | IC50 (Dipeptidyl peptidase 1 [1]) [nM] | IC50 (Dipeptidyl peptidase 1 [2]) [nM] | INH (Dipeptidyl peptidase 1 [3]) [nM] | Activity (Homo sapiens [4]) | INH [5] [nM] | Activity (Homo sapiens [6]) | Activity (Homo sapiens [7]) | Activity (Homo sapiens [8]) | Activity (Homo sapiens [9]) | Activity (Dipeptidyl peptidase 1 [10])
3 | CC(C)C[C@H](NC(=O)N1CCOCC1)C(=O)N[C@H](/C=C/S(=O)(=O)c1ccccc1)CCc1ccccc1 | < 0.1 | 1400 | 1.2 | 64 | 4000 | 2600 | 1800 | – | – | – | – | – | – | –
4 | CCC[C@H](N)C(=O)N[C@H](/C=C/S(=O)(=O)c1ccccc1)CCc1ccccc1 | 5.5 | 137 | 120 | 1100 | 100 | 70 | 0.2 | 75 | 20 | 75 | 75 | 75 | 75 | –
5 | O=C1OC2(c3ccc(NC(=O)[C@H](CCc4ccccc4)NC(=O)[C@@H]4CCCN4)cc3Oc3cc(NC(=O)[C@H](CCc4ccccc4)NC(=O)[C@@H]4CCCN4)ccc32)c2ccccc21 | – | – | – | – | – | – | – | – | – | – | – | – | – | inactive
6 | CC[C@H](N)C(=O)N[C@H](C#N)Cc1ccc(-c2ccccc2)cc1 | > 100000 | 3700 | 18000 | > 100000 | 10000 | 6100 | 1.5 | – | – | – | – | – | – | –
